Measured values taken from paper PMC3953455 (Molecular pharmaceutics, 2013).

Columns and labels:
[1] = target: T1, human UGT1A1 (Homo sapiens, UniProt P22309); assay: Mutual glucuronidation inhibition; format: biochemical; conditions: for Ki: mixed-type inhibition; for type of inhibition of UGT1A1-mediated glucuronidation: best fit by R2 and AIC, Lineweaver-Burk plots; for decrease of apparent Vmax of glucuronidation versus control: substrate glucuronidation in presence of increasing 3,7,4′THF, up to 5 μM; for Vmax: n=3
T1 sequence (P22309 26-533): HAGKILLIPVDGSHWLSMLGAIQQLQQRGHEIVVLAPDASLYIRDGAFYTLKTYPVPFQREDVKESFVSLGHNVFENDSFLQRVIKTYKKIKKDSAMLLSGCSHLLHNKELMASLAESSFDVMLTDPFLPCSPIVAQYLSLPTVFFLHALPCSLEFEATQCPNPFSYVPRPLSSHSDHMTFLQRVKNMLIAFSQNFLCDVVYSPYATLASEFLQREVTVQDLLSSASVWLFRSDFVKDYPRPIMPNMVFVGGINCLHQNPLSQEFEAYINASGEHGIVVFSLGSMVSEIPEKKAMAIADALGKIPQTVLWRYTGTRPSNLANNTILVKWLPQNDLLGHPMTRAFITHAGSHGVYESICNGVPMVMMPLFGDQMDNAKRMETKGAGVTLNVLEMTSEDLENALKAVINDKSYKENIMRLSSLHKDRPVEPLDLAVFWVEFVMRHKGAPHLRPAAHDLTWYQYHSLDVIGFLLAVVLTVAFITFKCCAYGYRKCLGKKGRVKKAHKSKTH

[2] = target: T1, human UGT1A1; assay: Glucuronidation kinetics with expressed human UGT1A1 Supersomes; format: in vitro ADME
In short: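 Recombinant human UGT1A1 Supersomes (26.5~53.0 µg protein/mL final) with MgCl2 0.88 mM, saccharolactone 4.4 mM, alamethicin 0.022 mg/mL and UDPGA 3.5 mM (added last) in 50 mM potassium phosphate, pH 7.4. Test compound at 0–10 µM final. Incubated 37°C for 15~120 min, then stopped with acetonitrile/acetic acid. Glucuronide quantified by UPLC in triplicate. Rates were fitted to Michaelis-Menten, substrate-inhibition or Hill equations with 1/y weighting.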

[3] = Ki (inhibition of 3,7,4′THF-3-O-G formation), substrate 3,7,4′THF, 3-O-glucuronidation
[4] = Ki (inhibition of 3,7,4′THF-7-O-G formation), substrate 3,7,4′THF, 7-O-glucuronidation
[5] = glucuronide formation in presence of 3,7,4′THF 0.313 μM
[6] = glucuronide formation in presence of 3,7,4′THF 0.625 μM
[7] = glucuronide formation in presence of 3,7,4′THF 1.25 μM
[8] = glucuronide formation in presence of 3,7,4′THF 5 μM
[9] = glucuronide formation, 3,7,4′THF 0 μM (absence of inhibitor)

Vmax [1, 5] [nmol/mg/min]	Vmax [1, 6] [nmol/mg/min]	Vmax [1, 7] [nmol/mg/min]	Vmax [1, 8] [nmol/mg/min]	Vmax [1, 9] [nmol/mg/min]	SMILES	Ki [1, 3] [µM]	Ki [1, 4] [µM]	type of inhibition of UGT1A1-mediated glucuronidation [1]	decrease of apparent Vmax of glucuronidation versus control [1] [times]	other results
					O=c1c(O)c(-c2ccccc2)oc2ccccc12 [3HF, 3-Hydroxyflavone]	4.14 ± 1.24	9.04 ± 2.72	mixed-type inhibitors	≤ 4.6	
					O=c1cc(-c2ccccc2)oc2cc(O)ccc12 [7HF, 7-hydroxyflavone]	1.77 ± 0.72	4.33 ± 1.6	mixed-type inhibitors	≤ 2.4	
					O=c1c(O)c(-c2ccc(O)cc2)oc2cc(O)ccc12 [3,7,4′THF, 3,7,4′-trihydroxyflavone]			mixed-type inhibition		Ki of substrate inhibition ([2]; substrate inhibition pattern of 3,7,4′THF in the absence of three MHFs): approximately 1 μM; Ki ([1]; Ki (inhibition of glucuronidation of 3HF), substrate 3HF): 0.51 ± 0.15 µM; Ki ([1]; Ki (inhibition of glucuronidation of 7HF), substrate 7HF): 1.29 ± 0.33 µM
1.27 ± 0.03	1.16 ± 0.03	0.99 ± 0.07	0.59 ± 0.07	1.40 ± 0.05	O=C(O)[C@H]1O[C@@H](Oc2ccc3c(=O)cc(-c4ccccc4)oc3c2)[C@H](O)[C@@H](O)[C@@H]1O [7HF-O-G, 7HF-O-glucuronide]					
					O=c1cc(-c2ccc(O)cc2)oc2ccccc12 [4′HF, 4′-hydroxyflavone]	3.66 ± 0.77	6.22 ± 1.74	mixed-type inhibitors	≤ 5.0	
1.63 ± 0.07	1.67 ± 0.03	2.05 ± 0.13	0.44 ± 0.16	2.00 ± 0.05	O=C(O)[C@H]1O[C@@H](Oc2c(-c3ccccc3)oc3ccccc3c2=O)[C@H](O)[C@@H](O)[C@@H]1O [3HF-O-G, 3HF-O-glucuronide]					
0.63 ± 0.02	0.61 ± 0.02	0.58 ± 0.01	0.14 ± 0.01	0.68 ± 0.02	O=C(O)[C@H]1O[C@@H](Oc2ccc(-c3cc(=O)c4ccccc4o3)cc2)[C@H](O)[C@@H](O)[C@@H]1O [4′HF-O-G, 4′HF-O-glucuronide]					
					O=C(O)[C@H]1O[C@@H](Oc2ccc(-c3oc4cc(O)ccc4c(=O)c3O)cc2)[C@H](O)[C@@H](O)[C@@H]1O [3,7,4′THF-4′-O-G, 3,7,4′THF-4′-O-glucuronide]					detection of glucuronide in UGT1A1 reaction mixtures ([2]; 3,7,4′THF incubated with human UGT1A1): not detected
